The values below come from ChEMBL document CHEMBL1140012, “Rapid hit to lead evaluation of pyrazolo[3,4-d]pyrimidin-4-one as selective and orally bioavailable mGluR1 antagonists” (Bioorg Med Chem Lett, 2007).

The structures appear in SMILES notation. Values after ≈ are worked out from the molar mass of the structure shown.

Series [1] deals with Metabotropic glutamate receptor 5 (Homo sapiens, UniProt P41594). As to the kind of experiment: Antagonist activity at human mGluR5 receptor expressed in […] cells assessed as inhibition of glutamate-induced calcium flux by FLIPR assay. It counts as functional, cell-based. The procedure, abridged: (§1)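 1321N1 cells transfected with human mGluR1 or human mGluR5 and co-expressing rat GLAST were used in a FLIPR calcium influx assay. Calcium flux was induced by 10 μM glutamate. IC50 is the concentration blocking 50% of that flux, given as the mean ± SEM of at least three determinations.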
Sequence of Metabotropic glutamate receptor 5 (P41594 whole entry): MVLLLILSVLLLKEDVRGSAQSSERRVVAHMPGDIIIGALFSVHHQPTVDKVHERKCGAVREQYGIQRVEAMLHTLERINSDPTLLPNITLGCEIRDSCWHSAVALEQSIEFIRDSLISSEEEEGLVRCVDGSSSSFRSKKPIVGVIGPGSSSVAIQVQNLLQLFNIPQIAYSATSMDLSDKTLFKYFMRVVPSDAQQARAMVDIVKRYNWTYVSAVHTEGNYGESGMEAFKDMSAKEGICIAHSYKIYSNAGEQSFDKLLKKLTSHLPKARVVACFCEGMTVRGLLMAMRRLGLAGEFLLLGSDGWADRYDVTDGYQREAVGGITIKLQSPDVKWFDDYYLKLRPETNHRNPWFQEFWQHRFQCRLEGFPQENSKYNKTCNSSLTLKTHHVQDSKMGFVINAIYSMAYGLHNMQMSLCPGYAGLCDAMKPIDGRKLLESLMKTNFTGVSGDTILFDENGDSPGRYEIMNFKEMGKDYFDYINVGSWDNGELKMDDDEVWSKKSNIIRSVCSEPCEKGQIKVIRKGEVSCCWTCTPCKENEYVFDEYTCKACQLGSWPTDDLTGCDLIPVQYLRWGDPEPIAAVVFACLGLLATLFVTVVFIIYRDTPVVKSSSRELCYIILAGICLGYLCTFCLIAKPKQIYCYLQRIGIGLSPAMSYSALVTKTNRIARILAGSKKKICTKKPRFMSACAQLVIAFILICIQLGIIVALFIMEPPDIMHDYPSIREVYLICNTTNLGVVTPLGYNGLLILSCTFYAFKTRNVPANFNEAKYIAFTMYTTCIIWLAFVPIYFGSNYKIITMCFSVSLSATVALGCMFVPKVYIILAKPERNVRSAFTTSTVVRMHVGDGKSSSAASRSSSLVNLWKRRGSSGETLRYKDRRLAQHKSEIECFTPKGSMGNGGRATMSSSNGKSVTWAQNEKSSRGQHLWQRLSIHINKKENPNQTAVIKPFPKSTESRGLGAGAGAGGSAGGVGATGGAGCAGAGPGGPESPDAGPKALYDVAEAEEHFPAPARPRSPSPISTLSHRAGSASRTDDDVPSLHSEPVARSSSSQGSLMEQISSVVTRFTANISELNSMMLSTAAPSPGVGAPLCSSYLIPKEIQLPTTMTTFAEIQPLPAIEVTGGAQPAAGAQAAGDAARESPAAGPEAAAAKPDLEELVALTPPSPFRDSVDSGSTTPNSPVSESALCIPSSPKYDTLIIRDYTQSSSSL

The target in series [2] is Metabotropic glutamate receptor 1 (Homo sapiens, UniProt Q13255). As to the kind of experiment: Antagonist activity at human mGluR1 receptor expressed in […] cells assessed as inhibition of glutamate-induced calcium flux by FLIPR assay. It counts as functional, cell-based. The procedure, abridged:
as §1
On the technique in general: Calcium assays in cells follow changes in intracellular calcium, usually with a dye or a luminescent sensor.

Series [3] is described as follows: Aqueous solubility of the compound. It counts as physicochemical. Particulars: buffer.
Series [4] in a line: Metabolic stability assessed as intrinsic clearance in rat liver microsomes. It counts as ADME, Microsome. In a few lines:
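Intrinsic clearance was measured in rat liver microsomes and reported as scaled intrinsic clearance.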
A general note: Microsomes from liver hold many membrane-bound enzymes, among them those of drug oxidation.

Series [5] is described as follows: Permeability of the compound. It counts as ADME. Particulars: not told; read-out: permeability. The procedure, abridged: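 Passive membrane permeability was measured and reported in ×10^-6 cm/s.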
Series [6] deals with Rattus norvegicus. As to the kind of experiment: (§2) Tmax in Sprague-Dawley rat at 1 mg/kg, ip. It counts as ADME, organism-based. On the set-up: dose 1 mg/kg, route intraperitoneal. Particulars: in vivo.
Series [7] in a line: Cmax in Sprague-Dawley rat at 1 mg/kg, po. The settings on record: in vivo. It counts as ADME, organism-based. On the set-up: dose 1 mg/kg, route oral.
A short description of series [8]: Half life in Sprague-Dawley rat at 1 mg/kg, po. It counts as ADME, organism-based. On the set-up: dose 1 mg/kg, route oral. The settings on record: in vivo.
Series [9] has as its system Rattus norvegicus. The series can be described thus: (§3) Cmax in Sprague-Dawley rat at 1 mg/kg, ip. It counts as ADME, organism-based. The arrangement: dose 1 mg/kg, route intraperitoneal. Particulars: in vivo.
The nature of series [10]: Volume of distribution at terminal phase in Sprague-Dawley rat at 1 mg/kg, iv. It counts as ADME, organism-based. On the set-up: dose 1 mg/kg, route intravenous. The settings on record: in vivo, read-out: Vbeta.
The nature of series [11]: AUC in Sprague-Dawley rat at 1 mg/kg, iv. The settings on record: plasma. It counts as ADME, organism-based. The arrangement: dose 1 mg/kg, route intravenous.
Series [12] deals with Rattus norvegicus. The series can be described thus: Clearance in Sprague-Dawley rat at 1 mg/kg, iv. It counts as ADME, organism-based. The arrangement: dose 1 mg/kg, route intravenous. The settings on record: in vivo.
A short description of series [13]: Bioavailability in Sprague-Dawley rat at 1 mg/kg, ip. It counts as ADME, organism-based. Particulars: in vivo.
For series [14], the system named is Rattus norvegicus. As to the kind of experiment: (§4) Half life in Sprague-Dawley rat at 1 mg/kg, ip. On the set-up: dose 1 mg/kg, route intraperitoneal. It counts as ADME, organism-based. The settings on record: in vivo.
Series [15] in a line: Tmax in Sprague-Dawley rat at 1 mg/kg, po. It counts as ADME, organism-based. The settings on record: in vivo. On the set-up: dose 1 mg/kg, route oral.
A short description of series [16]: AUC in Sprague-Dawley rat at 1 mg/kg, po. On the set-up: dose 1 mg/kg, route oral. It counts as ADME, organism-based. The settings on record: plasma.
The nature of series [17]: Oral bioavailability in Sprague-Dawley rat at 1 mg/kg. It counts as ADME, organism-based. Particulars: in vivo.
The nature of series [18]: Half life in Sprague-Dawley rat at 1 mg/kg, iv. The settings on record: in vivo. It counts as ADME, organism-based. On the set-up: dose 1 mg/kg, route intravenous.
Series [19] concerns Rattus norvegicus. As to the kind of experiment: (§5) AUC in Sprague-Dawley rat at 1 mg/kg, ip. It counts as ADME, organism-based, Plasma. On the set-up: dose 1 mg/kg, route intraperitoneal. The settings on record: in vivo.
Series [20] can be described thus: as §2. The settings on record: Sprague-Dawley, in vivo. It counts as ADME, organism-based. The arrangement: dose 1 mg/kg, route intraperitoneal.
Series [21] can be described thus: as §3. It counts as ADME, organism-based. The arrangement: dose 1 mg/kg, route intraperitoneal. Particulars: Sprague-Dawley, in vivo.
Series [22] can be described thus: as §4. The arrangement: dose 1 mg/kg, route intraperitoneal. Particulars: Sprague-Dawley, in vivo. It counts as ADME, organism-based.
Series [23] is described as follows: as §5. It counts as ADME, organism-based, Plasma. The arrangement: dose 1 mg/kg, route intraperitoneal. The settings on record: Sprague-Dawley, plasma.

As usually defined, the IC50 is the concentration at which inhibition is half-maximal. Broadly, the solubility is the dissolved amount per volume that the medium holds. A low value points to little dissolved substance. As usually defined, the CLint scaled is the capacity of the preparation to metabolise the compound, expressed as a volume cleared per time. The term Tmax denotes the time from dosing to the highest level. One may read the Cmax as the highest concentration seen after dosing. The term half-life denotes the time needed for the level to fall by half in the phase considered. High values mean slow loss, low ones fast loss. What is called AUC is concentration integrated over time. The low end stands for less exposure, the high end for more exposure. The clearance is a measure of how efficiently the substance is removed, as volume per time. A higher clearance goes with efficient removal. What is called bioavailability is the share of a dose that reaches the circulation, judged against a reference dose that is usually intravenous.

Sequence of Metabotropic glutamate receptor 1 (Q13255 whole entry): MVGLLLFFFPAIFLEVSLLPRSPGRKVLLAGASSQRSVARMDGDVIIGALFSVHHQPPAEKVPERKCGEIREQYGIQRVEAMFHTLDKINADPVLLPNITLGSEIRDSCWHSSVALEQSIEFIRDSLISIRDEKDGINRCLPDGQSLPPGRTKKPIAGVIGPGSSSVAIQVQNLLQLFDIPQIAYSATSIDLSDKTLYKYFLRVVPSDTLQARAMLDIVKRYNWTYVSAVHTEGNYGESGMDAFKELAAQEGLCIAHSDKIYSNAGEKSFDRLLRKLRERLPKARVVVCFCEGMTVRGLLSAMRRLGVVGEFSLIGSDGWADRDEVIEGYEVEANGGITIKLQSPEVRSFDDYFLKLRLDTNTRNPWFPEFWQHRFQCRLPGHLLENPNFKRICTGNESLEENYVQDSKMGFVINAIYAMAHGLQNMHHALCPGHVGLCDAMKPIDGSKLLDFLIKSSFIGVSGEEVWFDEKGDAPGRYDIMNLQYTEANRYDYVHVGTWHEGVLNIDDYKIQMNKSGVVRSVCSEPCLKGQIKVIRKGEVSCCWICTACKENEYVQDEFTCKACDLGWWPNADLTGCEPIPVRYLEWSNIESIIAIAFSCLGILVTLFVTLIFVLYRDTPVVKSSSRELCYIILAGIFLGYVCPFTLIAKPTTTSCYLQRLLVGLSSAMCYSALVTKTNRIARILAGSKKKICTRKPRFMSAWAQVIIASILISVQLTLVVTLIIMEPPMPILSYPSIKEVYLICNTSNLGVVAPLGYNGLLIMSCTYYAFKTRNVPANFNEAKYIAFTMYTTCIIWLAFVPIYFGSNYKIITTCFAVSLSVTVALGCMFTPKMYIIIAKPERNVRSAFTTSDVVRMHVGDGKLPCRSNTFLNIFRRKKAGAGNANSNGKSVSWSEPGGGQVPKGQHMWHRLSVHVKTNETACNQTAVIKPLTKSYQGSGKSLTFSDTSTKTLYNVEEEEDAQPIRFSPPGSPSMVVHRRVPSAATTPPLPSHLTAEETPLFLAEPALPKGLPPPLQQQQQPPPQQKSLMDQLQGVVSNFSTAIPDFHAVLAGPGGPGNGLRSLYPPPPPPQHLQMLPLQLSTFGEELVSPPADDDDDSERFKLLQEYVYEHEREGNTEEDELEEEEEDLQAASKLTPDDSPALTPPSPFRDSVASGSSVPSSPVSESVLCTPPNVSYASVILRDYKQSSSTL

On to `Cc1nc2c(cnn2-c2ccc(S(N)(=O)=O)cc2)c(=O)n1-c1ccc(Cl)cc1`, for which the IC50 in [1] is more than 100 µM; in series [2] it was 1.41 µM.

As for `Cc1nc2c(cnn2-c2ccccn2)c(=O)n1-c1ccc(Cl)cc1`, the IC50 in series [1] and in series [2] was more than 100 µM throughout.

Regarding `Cc1nc2c(cnn2-c2ccccc2)c(=O)n1N1CCCCCC1`, the IC50 worked out at 3.6 µM in series [1] and 0.24 µM in [2].

As for `Cc1nc2c(cnn2CC2CCCCC2)c(=O)n1-c1ccc(Cl)cc1`, the IC50 in series [1] and in series [2] was more than 100 µM in each case.

`Cc1ccccc1-n1ncc2c(=O)n(-c3ccc(Cl)cc3)c(C)nc21`: the 50% inhibitory concentration (IC50) amounted to 9.5 µM in [1] and 0.35 µM in [2].

Consider `Cc1nc2c(cnn2-c2ccccc2)c(=O)n1-c1ccc(Cl)c(F)c1`, for which the solubility in series [3] came out at 18 µM (≈ 6.39 µg/mL). In series [4], the CLint scaled is 183 mL/min/kg. Also, the IC50 in series [1] is more than 100 µM; in series [2] it was 0.8 µM.

For `Cc1nc2c(cnn2-c2ccccc2)c(=O)n1C1CCCCCC1`, the IC50 in [2] was 0.76 µM.

As to `Cc1nc2c(cnn2-c2cncnc2)c(=O)n1-c1ccc(Cl)cc1`, the half-inhibitory concentration (IC50) in series [1] was more than 100 µM; in series [2], 9.8 µM.

With `Cc1nc2c(cnn2-c2ccccc2)c(=O)n1-c1ccc(Cl)cc1`, the solubility in series [3] was 18 µM (≈ 6.06 µg/mL). Further, the intrinsic clearance (CLint scaled) in series [4] was 117 mL/min/kg. For the same compound, the 50% inhibitory concentration (IC50) in [1] came to 9.6 µM; in [2], 0.242 µM. The Papp in [5] is 29.6 ×10⁻⁶ cm/s.

The compound `Cc1nc2c(cnn2-c2ccccc2)c(=O)n1N1CCCCC1` came in with a solubility in [3] of 19 µM (≈ 5.88 µg/mL). The CLint scaled in series [4] was 1800 mL/min/kg. Moreover, the 50% inhibitory concentration (IC50) in series [1] is 2.8 µM; in series [2] it was 0.091 µM. For the same compound, in series [5], the Papp is 5.49 ×10⁻⁶ cm/s.

In the case of `Cc1nc2c(cnn2-c2ccccc2)c(=O)n1-c1ccc(Br)cc1`, the time to peak (Tmax) in the series on Rattus norvegicus [6] was 0.25 h; in series [15], 1.3 h. Also, the results for the Cmax (in [7]; with Rattus norvegicus [9]) were 30 ng/mL and 170 ng/mL, respectively. Moreover, the half-life is 1.3 h in series [8] and 2.5 h in series [18]. The same compound yielded a solubility in [3] of 14 µM (≈ 5.34 µg/mL). Also, the Vd in [10] stood at 3.1 L/kg. In addition, the CLint scaled in [4] is 115 mL/min/kg. Moreover, the figures for the AUC (in series [11]; in [16]; in the series with Rattus norvegicus [19]) were 1280 ng·h/mL, 100 ng·h/mL and 389 ng·h/mL, respectively. Also, the clearance with Rattus norvegicus [12] is 13.3 mL/min/kg. For the same compound, the IC50 in series [1] is more than 100 µM; in [2], 0.078 µM. Moreover, the bioavailability in [13] is 30%; in series [17], 8%. This compound showed a t1/2 in the series with Rattus norvegicus [14] of 0.25 h. Also, the Papp in [5] was 19.4 ×10⁻⁶ cm/s.

Regarding `Cc1nc2c(cnn2-c2ccccc2)c(=O)n1-c1ccc(O)cc1`, the IC50 in series [1] was more than 100 µM; in [2], 2.4 µM.

As to `Cc1nc2c(cnn2-c2ccccc2)c(=O)n1-c1ccc(OC(F)(F)F)cc1`, the half-inhibitory concentration (IC50) in [1] and in series [2] was more than 100 µM in each case.

With `Cc1nc2c(cnn2-c2cccc(S(N)(=O)=O)c2)c(=O)n1-c1ccc(Cl)cc1`, the time to peak (Tmax) turned out to be 1.7 h in [20] and 1.2 h in [15]. Besides, the Cmax is 2100 ng/mL in series [7] and 1540 ng/mL in series [21]. Further, the half-life in [8] was 1.2 h; in series [22] it was 1.7 h; in series [18], 1.5 h. The same compound gave a solubility in series [3] of 42 µM (≈ 17.5 µg/mL). In addition, the Vd in series [10] came out at 0.4 L/kg. Further, in series [4], the CLint scaled was less than 41.7 mL/min/kg. Also, the area under the curve (AUC) in series [11] came to 6150 ng·h/mL; in series [16], 6240 ng·h/mL; in series [23] it was 7790 ng·h/mL. Also, the clearance in the series with Rattus norvegicus [12] worked out at 3.33 mL/min/kg. The IC50 was more than 100 µM in [1] and 0.127 µM in [2]. The Papp in series [5] came out at 17.6 ×10⁻⁶ cm/s.

`Cc1nc2c(cnn2-c2ccccc2)c(=O)n1-c1ccc(S(N)(=O)=O)cc1`: the IC50 in series [1] and in [2] was more than 100 µM in each case.

`Cc1nc2c(cnn2-c2ccc(Cl)cc2)c(=O)n1-c1ccc(Cl)cc1`: the half-maximal inhibitory concentration (IC50) in series [1] was more than 100 µM; in series [2] it was 1.1 µM.

In [3], `Cc1nc2c(cnn2-c2cccnc2)c(=O)n1-c1ccc(Cl)cc1` showed a solubility of 73 µM (≈ 24.7 µg/mL). Besides, the intrinsic clearance (CLint scaled) in [4] is 66.7 mL/min/kg. The half-inhibitory concentration (IC50) in series [1] was more than 100 µM; in [2] it was 0.23 µM. In series [5], the Papp came to 21.4 ×10⁻⁶ cm/s.

On to `Cc1nc2c(cnn2-c2cccc(Cl)c2)c(=O)n1-c1ccc(Cl)cc1`, for which the solubility in [3] worked out at 11 µM (≈ 4.08 µg/mL). Besides, the CLint scaled in series [4] was 183 mL/min/kg. The half-maximal inhibitory concentration (IC50) was more than 100 µM in series [1] and 0.22 µM in series [2]. Moreover, the Papp in [5] is 5.6 ×10⁻⁶ cm/s.

Turning to `Cc1nc2c(cnn2-c2cnccn2)c(=O)n1-c1ccc(Cl)cc1`, the IC50 in series [1] and in [2] was more than 100 µM in each case.

As for `Cc1nc2c(cnn2C2CCCCCC2)c(=O)n1-c1ccc(Cl)cc1`, the values for the concentration for half-maximal inhibition (IC50) in [1] and in series [2] were more than 100 µM and 0.52 µM, respectively.

In the case of `Cc1cccc(-n2ncc3c(=O)n(-c4ccc(Cl)cc4)c(C)nc32)c1`, the solubility in series [3] is 30 µM (≈ 10.5 µg/mL). The CLint scaled in [4] was 400 mL/min/kg. Besides, the figures for the IC50 in series [1] and in series [2] were more than 100 µM and 0.18 µM, respectively. Also, the Papp in series [5] turned out to be 13.4 ×10⁻⁶ cm/s.

For the compound `Cc1nc2c(cnn2-c2ccccc2)c(=O)n1-c1cccc(Cl)c1`, the half-maximal inhibitory concentration (IC50) in series [2] was more than 100 µM.
